For orientation: IC50 means the concentration needed to halve the response being measured.

SMILES strings stand for the structures. Values after ≈ are worked out from the molar mass of the structure shown. Active and inactive are the calls of the source. No cut-off for these calls is given here.

In assay [1] the test system is A-375. Nature of the assay: Induction of apoptosis in human A375 cells assessed as accumulation at subG1 phase at 10 ug/mL incubated for 18 hrs by propidium iodide staining based flow cytometry (reference value: 1.8%). It is filed as functional. The gist of the method:
(§1)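 A375 cells treated at 10 or 4 µg/ml for 6 h, given 0 or 8 Gy X-ray, then 12 h more. Trypsinized, washed in PBS, fixed overnight in ice-cold 75% ethanol at −20 °C. Stained with propidium iodide, 30 min at 37 °C in the dark; DNA content and sub-G1 population read by flow cytometry.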
In general terms: In flow cytometry, cells or beads pass a laser one at a time.

In assay [2] the test system is A-375. Nature of the assay: Induction of apoptosis in human A375 cells assessed as accumulation at subG1 phase at 10 ug/mL incubated for 6 hrs followed by irradiation with 8 Gy X-ray at 37 degC for 12 hrs by propidium iodide staining based flow cytometry (reference value: 2.3%). Format: functional. In short, it runs like this:
as §1

Assay [3] concerns A-375. Nature of the assay: Induction of cell cycle arrest in human A375 cells assessed as accumulation at G2/M phase at 10 ug/mL incubated for 6 hrs followed by irradiation with 8 Gy X-ray at 37 degC for 12 hrs by propidium iodide staining based flow cytometry (reference value: 47.2%). It is filed as functional. In short, it runs like this:
as §1

Assay [4] has as its system A-375. Nature of the assay: Induction of ROS generation in human A375 cells at 8 ug/mL incubated for 6 hrs followed by irradiation with 8 Gy X-ray at 37 degC for 12 hrs by DCF and DHE dye based fluorescence assay. It is filed as functional, cell-based. The gist of the method: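 A375 cells (4 × 10⁴/well) cultured 24 h, then treated 6 h at 8 or 16 µg/ml or at 2 or 4 µg/ml, and given 0 or 8 Gy X-ray. Loaded with H₂DCF or DHE for 30 min at 37 °C in the dark. Fluorescence read at 485/535 nm (DCF) or 480/610 nm (DHE); % of control.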

Assay [5] relates to A-375. Nature of the assay: Induction of cell cycle arrest in human A375 cells assessed as accumulation at G1/G0 phase at 10 ug/mL incubated for 6 hrs followed by irradiation with 8 Gy X-ray at 37 degC for 12 hrs by propidium iodide staining based flow cytometry (reference value: 44.9%). It is filed as functional. In short, it runs like this: as §1
Assay [6] relates to A-375. Nature of the assay: Induction of cell shrinkage in human A375 cells incubated for 6 hrs followed by irradiation with 8 Gy X-ray at 37 degC for 12 hrs by microscopy. It is filed as functional, cell-based. The gist of the method:
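A375 cells in DMEM with 10% FBS, 37 °C, 5% CO2. Pretreated with agent 6 h, then 0 or 8 Gy X-ray from a linear accelerator at 1.5 Gy/min, room temperature. Incubated a further 12 h; morphology imaged.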

For assay [7], the system named is A-375. Nature of the assay: Induction of cell cycle arrest in human A375 cells assessed as accumulation at S phase at 10 ug/mL incubated for 18 hrs by propidium iodide staining based flow cytometry (reference value: 37.2%). Format: functional. In short, it runs like this: as §1
Assay [8] concerns A-375. Nature of the assay: Induction of ROS generation in human A375 cells at 16 ug/mL incubated for 6 hrs followed by irradiation with 8 Gy X-ray at 37 degC for 12 hrs by DCF and DHE dye based fluorescence assay.
The test system of assay [9] is A-375. Kind of assay: Induction of cell cycle arrest in human A375 cells assessed as accumulation at G2/M phase at 10 ug/mL incubated for 18 hrs by propidium iodide staining based flow cytometry (reference value: 13.9%). Format: functional. The gist of the method: as §1
For assay [10], the system named is A-375. Kind of assay: Induction of cell cycle arrest in human A375 cells assessed as accumulation at G1/G0 phase at 10 ug/mL incubated for 18 hrs by propidium iodide staining based flow cytometry (reference value: 48.9%). It is filed as functional. In short, it runs like this:
as §1

Assay [11] has as its system A-375. Kind of assay: Induction of cell cycle arrest in human A375 cells assessed as accumulation at S phase at 10 ug/mL incubated for 6 hrs followed by irradiation with 8 Gy X-ray at 37 degC for 12 hrs by propidium iodide staining based flow cytometry (reference value: 7.9%). Format: functional. The gist of the method: as §1
The subject of assay [12] is A-375. Nature of the assay: Cytotoxicity against human A375 cells incubated for 6 hrs followed by irradiation with 8 Gy X-ray at 37 degC for 12 hrs by MTT assay. It is filed as functional, cell-based. Conditions: A-375, light or radiation study. In short, it runs like this:
(§2)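 A375 cells (DMEM, 10% FBS, 37 °C, 5% CO2) seeded at 4 × 10⁴ cells/well and grown to 70–80% confluence. Treated with 0, 1, 2, 4, 8, 16 or 32 µg/ml for 6 h, then given 0 or 8 Gy X-ray (linear accelerator, 1.5 Gy/min), then 12 h more at 37 °C. MTT 4 h, formazan dissolved in DMSO, read at 570 nm; % of control; three repeats.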
On the technique in general: Tetrazolium assays rely on reduction of a dye to a coloured formazan, in cell work by metabolically active cells.

In assay [13] the test system is A-375. Nature of the assay: Induction of ROS generation in human A375 cells at 16 ug/mL […] by DCF and DHE dye based fluorescence assay. It is filed as functional, cell-based.
The subject of assay [14] is A-375. Nature of the assay: Cytotoxicity against human A375 cells after 18 hrs by MTT assay. Format: functional, cell-based. Conditions: A-375, 18 h. The gist of the method:
as §2

Assay [15] concerns A-375. Nature of the assay: Induction of ROS generation in human A375 cells at 8 ug/mL […] by DCF and DHE dye based fluorescence assay. Format: functional, cell-based.
The test system of assay [16] is A-375. Nature of the assay: Induction of cell morphological changes in human A375 cells incubated for 6 hrs followed by irradiation with 8 Gy X-ray at 37 degC for 12 hrs by microscopy. Format: functional, cell-based.

In the case of `COc1cc(Cn2c(-c3cc(OC)c(OC)c(OC)c3)nc3ccc(-c4ccc5n[se]nc5c4)cc32)cc(OC)c1OC`, the Activity amounted to 11.7% in assay [1]; 57.6% in assay [2]; 2.7% in [3]; 60.5% in assay [5]; 21.3% in [7]; 9.4% in [9]. Also, the results for the Activity in assay [10] and in assay [11] were 69.3% and 36.8%, respectively. Besides, the outcome in assay [4], in assay [6], in assay [8], in [13], in assay [15] and in [16] was Active. Also, the concentration for half-maximal inhibition (IC50) is 8 µg/mL (≈ 12.4 µM) in [12] and 26.4 µg/mL (≈ 40.9 µM) in assay [14].
`COc1cc(Cn2c(-c3cc(OC)c(OC)c(OC)c3)nc3cc(-c4ccc5n[se]nc5c4)ccc32)cc(OC)c1OC`: the result in assay [6] and in assay [16] was Active. The half-inhibitory concentration (IC50) in assay [12] was determined as 9.2 µg/mL (≈ 14.3 µM); in assay [14], 28.3 µg/mL (≈ 43.8 µM).

(Values after ChEMBL document CHEMBL3352644, “Selenadiazole derivatives as potent thioredoxin reductase inhibitors that enhance the radiosensitivity of cancer cells” (Eur J Med Chem, 2014).)
